An excerpt weighted towards active compounds, which were near 3.7% of everything screened.
KCNK3 inh = human KCNK3 channel inhibitors, primary screen, CHO cells, FluxOR thallium flux, B-score | B-score at 10 µM | hit rate 0.84% among 340,000 | AID 602410, 2012 | FluxOR fluorescence; hits give low values;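 active means B-score under library mean minus 4 SD, starting fluorescence ratio at most library mean plus 5 SD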;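 further: more negative B-score means stronger inhibition of thallium flux through KCNK3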
Kir21 inh = inhibitors of mouse Kir2.1 inward-rectifier potassium channel. Inward rectifier potassium channel 2 (Mus musculus), P35561. HEK293-Kir2.1, FluxOR thallium flux fluorescence; hits give low values. B-score at 10 µM. hit rate 0.85% among 310,000;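 active means fluorescence ratio B-score at or below minus 3 SD of library scores, with starting-brightness B-score within 2 SD, cut at about -4.2 in these data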;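 further: channel flux triggered by added potassium and thallium sulfate stimulus; B-score of peak minus minimum fluorescence over baseline after thallium stimulus; more negative B-score means stronger Kir2.1 block with less thallium influx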
Target sequence (P35561 whole entry, looked up): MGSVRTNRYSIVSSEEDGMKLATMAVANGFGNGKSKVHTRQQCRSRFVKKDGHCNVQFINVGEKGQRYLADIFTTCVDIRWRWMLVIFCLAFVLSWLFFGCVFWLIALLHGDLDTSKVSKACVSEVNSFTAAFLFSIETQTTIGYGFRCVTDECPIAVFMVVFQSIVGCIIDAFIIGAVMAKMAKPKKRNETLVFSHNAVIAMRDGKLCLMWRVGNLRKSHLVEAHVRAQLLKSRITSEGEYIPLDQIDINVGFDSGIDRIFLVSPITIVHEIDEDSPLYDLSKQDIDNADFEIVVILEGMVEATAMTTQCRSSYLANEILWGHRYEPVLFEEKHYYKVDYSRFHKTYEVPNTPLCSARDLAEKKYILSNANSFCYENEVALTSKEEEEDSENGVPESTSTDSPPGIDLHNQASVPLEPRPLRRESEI
KCNQ1 inh = inhibitors of human KCNQ1 channel, primary screen, cell-based, thallium flux, high-throughput; CHO-K1 KCNQ1, FluxOR thallium flux fluorescence; hits give high values; hit rate 1.3% among 310,000; B-score at 10 µM;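 active means compounds whose thallium flux B-score, printed positive for inhibition, exceeds three library SD while starting fluorescence stays within three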;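 further: channel opened by potassium depolarization with thallium stimulus after 20 min compound exposure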
hERG protect = hERG rescue from dofetilide block, primary screen, cell-based, CHO-hERG, FluxOR thallium flux, dofetilide IC70. Voltage-gated inwardly rectifying potassium channel KCNH2 (Homo sapiens), Q12809. dofetilide IC70 present. activation (rescue from dofetilide block), less the hit threshold, % at 10 µM. hit rate 0.51% among 310,000. AID 1511, 2009;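 active means activation above the mean of controls blocked by dofetilide plus 5 SD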;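 further: thallium influx through hERG after potassium depolarization seen as dye fluorescence rise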
KCNQ1 pot = potentiators or activators of KCNQ1 channel, primary screen, cell-based, thallium flux, high-throughput | B-score at 10 µM | hit rate 0.35% among 310,000 | CHO-K1 KCNQ1, thallium flux FluxOR fluorescence; hits give high values;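 active means fluorescence ratio B-score, a plate-corrected score, at least three library SD, with initial intensity B-score within 5 SD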
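Assay system: stable KCNQ1 CHO-K1 line; medium: assay buffer, equal DMSO in all wells; timing: 90 min dye loading and 20 min compound exposure, both at room temperature; technique: kinetic FluxOR thallium fluorescence, 10-s 1-Hz baseline, 110-s post-stimulus read; read-out basis: B score of baseline-normalized fluorescence ratio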
KCNK9 block = KCNK9 potassium channel inhibitors, primary screen, HEK293 cells, thallium flux; B-score at 10 µM; hit rate 1.2% among 310,000; Potassium channel subfamily K member 9 (Homo sapiens), Q9NPC2; FluxOR thallium flux fluorescence; hits give low values; AID 488922, 2010;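 active means ratio B-score over 3 SD below the library mean, with starting fluorescence within 5 SD of its mean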;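 further: negative B-score means less thallium flux so channel inhibition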
KCNK3 inh conf = retest of human KCNK3 channel inhibitors, confirmation, CHO cells, FluxOR thallium flux, triplicate. FluxOR fluorescence; 0% buffer, 100% carvedilol maximal block. hit rate 99% among 2,400. ratio percent of control, % at 10 µM. shares compounds with KCNK3 inh;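 active means ratio percent of control, averaged over triplicates, above buffer control mean plus 5 SD, cut at about 64% in these data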;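 further: ratio is the fluorescence rise from min to max over baseline after thallium stimulus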
KCNK3 noninduced = thallium flux inhibition in non-induced cells, primary screen, counter-screen for KCNK3 inhibitor project, cell-based, non-induced KCNK3 line, FluxOR thallium, triplicate; shares compounds with KCNK3 inh; non-induced KCNK3 parental cells; hits give low values; thallium flux ratio (lower = more inhibition) at 10 µM; hit rate 40% among 2,400; AID 651747, 2012;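 active means thallium flux ratio, averaged over three wells, more than 5 SD below the buffer control mean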;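 further: host cells are CHO cells without KCNK3 induction; ratio is peak minus trough fluorescence over baseline then normalized to buffer controls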
An asterisk follows results filed as active.

What do the screens show for `CN(C)c1ccc(/C=C/C(=O)c2cc(Cl)ccc2O)cc1`?
KCNK3 inh: -13*; Kir21 inh: 0.21; KCNQ1 inh: inactive; hERG protect: -8; KCNQ1 pot: inactive; KCNK9 block: inactive; KCNK3 inh conf: 106*; KCNK3 noninduced: inactive

How did COc1ccc2c(c1)-c1nc(/N=C/c3ccc(O)cc3)sc1CC2 do in these assays?
KCNK3 inh: inactive

What do the screens show for `COc1ccc(OC)c(S(=O)(=O)Nc2c(C)n(C)n(-c3ccccc3)c2=O)c1`?
KCNK3 inh: inactive; Kir21 inh: -0.02; KCNQ1 inh: inactive; hERG protect: -1; KCNQ1 pot: inactive; KCNK9 block: inactive

How did CC1CN(c2nc3ccccc3nc2SCC(=O)Nc2ccc(F)cc2)CC(C)O1 (stereo not drawn) do in these assays?
KCNK3 inh: -8.7*; Kir21 inh: 2.4; KCNQ1 inh: inactive; hERG protect: -15; KCNQ1 pot: inactive; KCNK9 block: inactive; KCNK3 inh conf: 106*; KCNK3 noninduced: 0.14*

How did CCN(CC(=O)Nc1ccc(OC)cc1)C(=O)c1ccc2c(c1)NC(=O)CS2 do in these assays?
KCNK3 inh: inactive

Results for CCOC(=O)[C@H]1[C@H]2COc3ccc(Cl)cc3[C@H]2N2C(=O)CNC(=O)[C@@]12C ?
KCNK3 inh: inactive

What do the screens show for `O=C(Cc1cccs1)NNC(=S)NCc1ccc(Cl)cc1`?
KCNK3 inh: -11*; Kir21 inh: -2.4; KCNQ1 inh: inactive; hERG protect: -6; KCNQ1 pot: inactive; KCNK9 block: -7.7*; KCNK3 inh conf: 77*; KCNK3 noninduced: inactive

What do the screens show for `O=C(Nc1ccncc1)c1ccc(Cl)c(S(=O)(=O)N2CCCCC2)c1`?
KCNK3 inh: inactive; Kir21 inh: -1.5; KCNQ1 inh: inactive; hERG protect: -15; KCNQ1 pot: inactive; KCNK9 block: inactive

Results for CN(C)c1cccc(C(=O)OCc2cc(=O)oc3cc(O)ccc23)c1 ?
KCNK3 inh: -9*; Kir21 inh: 0.88; KCNQ1 inh: inactive; hERG protect: -16; KCNQ1 pot: inactive; KCNK9 block: inactive; KCNK3 inh conf: 113*; KCNK3 noninduced: inactive

Results for C/C(=N\Nc1nc(N2CCCCC2)nc(N2CCOCC2)n1)c1ccccc1O ?
KCNK3 inh: -9.1*; Kir21 inh: 0; KCNQ1 inh: inactive; hERG protect: -9; KCNQ1 pot: inactive; KCNK9 block: inactive; KCNK3 inh conf: 104*; KCNK3 noninduced: inactive

How did CC(C)=CC(=O)N1CCC(N2CCC(C(=O)NCC3CCCO3)CC2)CC1 (stereo not drawn) do in these assays?
KCNK3 inh: inactive; Kir21 inh: 1.4; KCNQ1 inh: inactive; hERG protect: -11; KCNQ1 pot: inactive; KCNK9 block: inactive

What do the screens show for `CNc1cc(C)c(C#N)c2nc3ccccc3n12`?
KCNK3 inh: inactive; Kir21 inh: -0.62; KCNQ1 inh: inactive; hERG protect: -2; KCNQ1 pot: inactive; KCNK9 block: inactive

Screening data as filed in PubChem BioAssay.
